ChEMBL document CHEMBL3352626, “Synthesis and biological evaluation of novel oxindole-based RTK inhibitors as anti-cancer agents” (Bioorg Med Chem, 2014)
Activity calls are given as the source filed them. The calls are words filed in the database; no cut-off is given here.

What was measured:
[1] = Antiproliferative activity against human Bel7402 cells at 10 uM after 72 hrs by MTS assay; format: functional, Bel-7402
[2] = molecular target: T1, Serine/threonine-protein kinase Sgk1 (Homo sapiens) (UniProt O00141); assay: Inhibition of recombinant SGK1 (unknown origin) at 1 uM after 1 hr by microfluidic assay
T1 sequence (whole entry): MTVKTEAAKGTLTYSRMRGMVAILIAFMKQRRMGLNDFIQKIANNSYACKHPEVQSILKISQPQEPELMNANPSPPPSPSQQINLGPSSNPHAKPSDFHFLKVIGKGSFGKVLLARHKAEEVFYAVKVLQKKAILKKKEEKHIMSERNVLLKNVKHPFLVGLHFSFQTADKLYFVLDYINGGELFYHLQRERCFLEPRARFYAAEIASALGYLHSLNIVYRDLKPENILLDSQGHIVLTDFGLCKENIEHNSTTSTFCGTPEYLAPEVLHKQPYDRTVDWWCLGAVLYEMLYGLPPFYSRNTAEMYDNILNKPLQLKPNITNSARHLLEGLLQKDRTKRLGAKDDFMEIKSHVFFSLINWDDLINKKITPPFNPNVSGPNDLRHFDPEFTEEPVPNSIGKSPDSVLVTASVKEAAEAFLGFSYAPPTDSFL
Method in brief: (§1)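 Caliper microfluidic mobility-shift assay using recombinant kinases from Carna. Enzyme, substrate, ATP (at Km) and compound reacted for 1 h, then stopped with EDTA. Substrate-to-phosphoproduct conversion read on EZ Reader II. Percent inhibition calculated relative to no-enzyme blanks and full-reaction wells, each containing 2.5% DMSO.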

[3] = molecular target: Vascular endothelial growth factor receptor 2 (Homo sapiens) (UniProt P35968); assay: Inhibition of recombinant KDR (unknown origin) at 1 uM after 1 hr by microfluidic assay; method in brief: as §1
Sequence of Vascular endothelial growth factor receptor 2 (Homo sapiens) (P35968 whole entry): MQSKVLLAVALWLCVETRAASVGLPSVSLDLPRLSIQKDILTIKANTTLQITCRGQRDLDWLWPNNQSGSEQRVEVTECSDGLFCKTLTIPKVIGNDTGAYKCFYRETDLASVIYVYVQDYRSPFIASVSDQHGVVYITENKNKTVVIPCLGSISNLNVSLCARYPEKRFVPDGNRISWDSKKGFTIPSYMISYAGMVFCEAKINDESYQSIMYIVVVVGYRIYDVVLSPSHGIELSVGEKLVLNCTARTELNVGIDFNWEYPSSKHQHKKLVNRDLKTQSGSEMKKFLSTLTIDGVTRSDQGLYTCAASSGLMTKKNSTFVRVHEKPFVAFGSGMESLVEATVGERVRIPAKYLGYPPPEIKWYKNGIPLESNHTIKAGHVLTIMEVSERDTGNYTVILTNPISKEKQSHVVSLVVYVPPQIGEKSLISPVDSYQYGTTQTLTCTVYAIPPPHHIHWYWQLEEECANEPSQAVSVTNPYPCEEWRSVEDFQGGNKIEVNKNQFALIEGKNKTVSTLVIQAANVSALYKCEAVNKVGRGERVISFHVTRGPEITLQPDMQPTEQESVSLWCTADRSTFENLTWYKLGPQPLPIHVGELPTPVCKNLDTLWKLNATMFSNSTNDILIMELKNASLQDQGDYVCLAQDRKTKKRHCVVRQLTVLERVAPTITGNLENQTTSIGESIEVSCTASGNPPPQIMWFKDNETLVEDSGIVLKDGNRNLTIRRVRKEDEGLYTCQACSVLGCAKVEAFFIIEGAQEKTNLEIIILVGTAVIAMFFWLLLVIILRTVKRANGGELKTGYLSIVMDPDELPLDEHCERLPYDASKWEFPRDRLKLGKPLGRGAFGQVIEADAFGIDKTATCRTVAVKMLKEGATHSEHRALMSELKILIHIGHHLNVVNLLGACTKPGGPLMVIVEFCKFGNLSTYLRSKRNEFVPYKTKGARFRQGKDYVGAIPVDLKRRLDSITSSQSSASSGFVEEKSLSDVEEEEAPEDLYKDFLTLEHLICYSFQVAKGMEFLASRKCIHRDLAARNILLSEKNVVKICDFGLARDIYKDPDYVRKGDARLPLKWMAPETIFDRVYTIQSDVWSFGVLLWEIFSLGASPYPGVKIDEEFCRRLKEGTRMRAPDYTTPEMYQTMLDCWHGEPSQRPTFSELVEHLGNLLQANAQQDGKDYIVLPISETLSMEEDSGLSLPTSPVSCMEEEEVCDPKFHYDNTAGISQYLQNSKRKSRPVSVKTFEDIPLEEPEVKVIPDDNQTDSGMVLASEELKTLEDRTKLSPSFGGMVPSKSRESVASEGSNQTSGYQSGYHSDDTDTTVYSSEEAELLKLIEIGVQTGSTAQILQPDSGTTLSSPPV

Aurora kinase B [4] = molecular target: T2, Aurora kinase B (Homo sapiens, UniProt Q96GD4); assay: Inhibition of recombinant Aur B (unknown origin) after 1 hr by microfluidic assay; method in brief: as §1
T2 sequence (Q96GD4 whole entry): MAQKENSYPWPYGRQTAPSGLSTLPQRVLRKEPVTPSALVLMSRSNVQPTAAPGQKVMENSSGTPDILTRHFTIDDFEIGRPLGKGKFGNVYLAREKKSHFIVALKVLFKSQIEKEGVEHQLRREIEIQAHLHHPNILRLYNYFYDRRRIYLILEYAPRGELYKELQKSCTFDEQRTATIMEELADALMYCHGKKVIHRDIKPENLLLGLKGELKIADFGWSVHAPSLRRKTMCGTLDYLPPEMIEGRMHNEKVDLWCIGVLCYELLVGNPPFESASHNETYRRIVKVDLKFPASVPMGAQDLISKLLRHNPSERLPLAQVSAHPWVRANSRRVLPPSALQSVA

[5] = molecular target: T1, Serine/threonine-protein kinase Sgk1 (Homo sapiens); assay: Inhibition of recombinant SGK1 (unknown origin) at 0.1 uM after 1 hr by microfluidic assay; method in brief: as §1
[6] = Antiproliferative activity against human PM8910 cells after 72 hrs by MTS assay; format: functional, cell-based; settings: PM8910, 72 h
Method in brief: (§2)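 Cells at 4 × 10^4 cells/ml, seeded and left overnight, then exposed in triplicate to 30, 10, 3, 1, 0.3 and 0.1 µM compound in DMSO for 72 h at 37 °C under 5% CO2. MTS dye added for 4 h and absorbance read at 490 nm. Inhibition = (1 − OD treated/OD DMSO control) × 100. IC50 derived from the dilution series.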

[7] = Antiproliferative activity against human H460 cells after 72 hrs by MTS assay; format: functional, cell-based; settings: NCI-H460, 72 h; method in brief: as §2
[8] = Antiproliferative activity against human SGC7901 cells after 72 hrs by MTS assay; format: functional, cell-based; settings: SGC-7901, 72 h; method in brief: as §2
A549 [9] = assay: Antiproliferative activity against human A549 cells at 10 uM after 72 hrs by MTS assay; format: functional
[10] = Antiproliferative activity against human H460 cells at 10 uM after 72 hrs by MTS assay; format: functional, NCI-H460
[11] = Antiproliferative activity against rat NRK-52E cells after 72 hrs by MTS assay; format: cell-based
[12] = Cell cycle arrest at G1 phase in human PM8910 cells at 5 to 10 uM after 24 hrs by flow cytometry; format: functional, cell-based
Method in brief: (§3)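 Cells seeded in 60 mm plates, treated for 24 h, washed twice in PBS and fixed in ice-cold 75% ethanol. Stained overnight at 4 °C with PI ([…]) containing RNase 180 U/ml, 0.15% Triton X-100 and polyethylene glycol in 4 mmol/l citrate, pH 7.8. DNA content measured by FACScan flow cytometry against a DMSO group. Mean ± SEM of three independent experiments.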

Aurora kinase B [13] = molecular target: T2, Aurora kinase B; assay: Inhibition of recombinant Aur B (unknown origin) at 0.1 uM after 1 hr by microfluidic assay; method in brief: as §1
[14] = molecular target: T3, Mast/stem cell growth factor receptor Kit (Homo sapiens, UniProt P10721); assay: Inhibition of recombinant c-Kit (unknown origin) after 1 hr by microfluidic assay; method in brief: as §1
T3 sequence (P10721 whole entry): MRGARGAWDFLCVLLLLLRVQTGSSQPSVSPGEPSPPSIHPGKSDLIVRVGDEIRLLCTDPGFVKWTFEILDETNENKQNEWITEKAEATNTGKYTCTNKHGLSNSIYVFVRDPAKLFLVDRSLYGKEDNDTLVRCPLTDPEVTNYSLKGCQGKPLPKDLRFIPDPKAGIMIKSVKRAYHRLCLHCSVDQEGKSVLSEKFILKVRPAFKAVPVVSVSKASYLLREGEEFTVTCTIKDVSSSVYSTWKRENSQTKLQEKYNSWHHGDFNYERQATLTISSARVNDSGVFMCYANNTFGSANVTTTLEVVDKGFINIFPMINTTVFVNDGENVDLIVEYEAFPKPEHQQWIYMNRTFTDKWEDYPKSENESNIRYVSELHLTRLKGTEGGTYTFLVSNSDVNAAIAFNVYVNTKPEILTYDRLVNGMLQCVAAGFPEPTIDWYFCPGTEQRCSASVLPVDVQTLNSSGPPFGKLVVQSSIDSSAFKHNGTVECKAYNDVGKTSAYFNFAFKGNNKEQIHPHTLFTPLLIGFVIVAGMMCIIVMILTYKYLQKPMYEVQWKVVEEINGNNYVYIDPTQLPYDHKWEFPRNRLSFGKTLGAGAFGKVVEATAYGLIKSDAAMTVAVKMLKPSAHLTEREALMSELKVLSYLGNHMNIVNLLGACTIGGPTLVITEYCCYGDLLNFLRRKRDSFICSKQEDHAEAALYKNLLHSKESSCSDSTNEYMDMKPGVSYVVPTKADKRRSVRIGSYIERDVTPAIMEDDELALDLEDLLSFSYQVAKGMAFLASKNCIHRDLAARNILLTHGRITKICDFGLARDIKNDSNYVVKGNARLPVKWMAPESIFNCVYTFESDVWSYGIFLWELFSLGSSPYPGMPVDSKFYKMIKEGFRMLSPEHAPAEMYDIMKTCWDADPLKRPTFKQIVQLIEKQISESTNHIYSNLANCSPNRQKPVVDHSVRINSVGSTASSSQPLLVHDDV

[15] = Cell cycle arrest in human SGC7901 cells assessed as reduction of cells in S phase at 5 to 10 uM after 24 hrs by flow cytometry; format: functional, cell-based; settings: SGC-7901; method in brief: as §3
[16] = molecular target: Vascular endothelial growth factor receptor 2 (Homo sapiens) (UniProt P35968); assay: Inhibition of recombinant KDR (unknown origin) at 0.1 uM after 1 hr by microfluidic assay; method in brief: as §1
[17] = molecular target: T3, Mast/stem cell growth factor receptor Kit; assay: Inhibition of recombinant c-Kit (unknown origin) at 1 uM after 1 hr by microfluidic assay; method in brief: as §1
[18] = molecular target: T3, Mast/stem cell growth factor receptor Kit; assay: Inhibition of recombinant c-Kit (unknown origin) at 0.1 uM after 1 hr by microfluidic assay; method in brief: as §1
[19] = Cell cycle arrest at G1 phase in human SGC7901 cells at 5 to 10 uM after 24 hrs by flow cytometry; format: functional, cell-based; settings: SGC-7901; method in brief: as §3
A549 [20] = assay: Cell cycle arrest at G1 phase in human A549 cells at 5 to 10 uM after 24 hrs by flow cytometry; format: functional, cell-based; method in brief: as §3
[21] = molecular target: T1, Serine/threonine-protein kinase Sgk1 (Homo sapiens); assay: Inhibition of recombinant SGK1 (unknown origin) at 10 uM after 1 hr by microfluidic assay; method in brief: as §1
[22] = Antiproliferative activity against human PM8910 cells at 10 uM after 72 hrs by MTS assay; format: functional
[23] = molecular target: Platelet-derived growth factor receptor beta (Homo sapiens) (UniProt P09619); assay: Inhibition of recombinant PDGFRb (unknown origin) at 10 uM after 1 hr by microfluidic assay; method in brief: as §1
Sequence of Platelet-derived growth factor receptor beta (Homo sapiens) (P09619 whole entry): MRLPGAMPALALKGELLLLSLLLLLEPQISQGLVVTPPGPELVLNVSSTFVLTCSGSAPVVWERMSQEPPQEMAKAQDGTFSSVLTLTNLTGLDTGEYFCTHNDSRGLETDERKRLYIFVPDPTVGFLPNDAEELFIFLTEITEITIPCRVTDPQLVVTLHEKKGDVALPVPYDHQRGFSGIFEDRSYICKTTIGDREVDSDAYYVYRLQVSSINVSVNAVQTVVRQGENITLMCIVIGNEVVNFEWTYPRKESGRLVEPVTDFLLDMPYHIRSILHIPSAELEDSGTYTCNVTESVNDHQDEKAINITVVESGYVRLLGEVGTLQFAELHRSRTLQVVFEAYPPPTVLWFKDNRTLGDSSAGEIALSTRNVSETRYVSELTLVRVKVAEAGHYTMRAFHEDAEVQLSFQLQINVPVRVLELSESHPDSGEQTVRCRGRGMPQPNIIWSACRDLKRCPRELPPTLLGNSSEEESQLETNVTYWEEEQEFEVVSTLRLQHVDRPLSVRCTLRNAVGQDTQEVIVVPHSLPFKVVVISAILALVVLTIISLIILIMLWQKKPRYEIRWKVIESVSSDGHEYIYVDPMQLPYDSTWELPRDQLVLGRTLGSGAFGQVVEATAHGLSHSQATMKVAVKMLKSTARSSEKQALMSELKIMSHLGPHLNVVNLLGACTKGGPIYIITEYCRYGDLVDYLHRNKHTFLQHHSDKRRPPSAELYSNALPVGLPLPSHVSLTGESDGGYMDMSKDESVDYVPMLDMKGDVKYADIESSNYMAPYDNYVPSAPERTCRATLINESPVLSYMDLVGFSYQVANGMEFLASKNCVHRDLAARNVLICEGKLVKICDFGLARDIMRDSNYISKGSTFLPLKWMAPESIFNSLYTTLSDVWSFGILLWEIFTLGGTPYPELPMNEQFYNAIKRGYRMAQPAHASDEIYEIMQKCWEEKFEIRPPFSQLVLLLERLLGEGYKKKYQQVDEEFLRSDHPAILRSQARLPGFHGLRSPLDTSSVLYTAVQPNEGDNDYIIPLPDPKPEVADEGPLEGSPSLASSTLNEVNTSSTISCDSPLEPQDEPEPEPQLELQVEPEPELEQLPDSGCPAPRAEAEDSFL

Aurora kinase B [24] = molecular target: T2, Aurora kinase B; assay: Inhibition of recombinant Aur B (unknown origin) at 1 uM after 1 hr by microfluidic assay; method in brief: as §1
[25] = molecular target: Epidermal growth factor receptor (Homo sapiens) (UniProt P00533); assay: Inhibition of recombinant EGFR (unknown origin) at 1 uM after 1 hr by microfluidic assay; method in brief: as §1
Sequence of Epidermal growth factor receptor (Homo sapiens) (P00533 whole entry): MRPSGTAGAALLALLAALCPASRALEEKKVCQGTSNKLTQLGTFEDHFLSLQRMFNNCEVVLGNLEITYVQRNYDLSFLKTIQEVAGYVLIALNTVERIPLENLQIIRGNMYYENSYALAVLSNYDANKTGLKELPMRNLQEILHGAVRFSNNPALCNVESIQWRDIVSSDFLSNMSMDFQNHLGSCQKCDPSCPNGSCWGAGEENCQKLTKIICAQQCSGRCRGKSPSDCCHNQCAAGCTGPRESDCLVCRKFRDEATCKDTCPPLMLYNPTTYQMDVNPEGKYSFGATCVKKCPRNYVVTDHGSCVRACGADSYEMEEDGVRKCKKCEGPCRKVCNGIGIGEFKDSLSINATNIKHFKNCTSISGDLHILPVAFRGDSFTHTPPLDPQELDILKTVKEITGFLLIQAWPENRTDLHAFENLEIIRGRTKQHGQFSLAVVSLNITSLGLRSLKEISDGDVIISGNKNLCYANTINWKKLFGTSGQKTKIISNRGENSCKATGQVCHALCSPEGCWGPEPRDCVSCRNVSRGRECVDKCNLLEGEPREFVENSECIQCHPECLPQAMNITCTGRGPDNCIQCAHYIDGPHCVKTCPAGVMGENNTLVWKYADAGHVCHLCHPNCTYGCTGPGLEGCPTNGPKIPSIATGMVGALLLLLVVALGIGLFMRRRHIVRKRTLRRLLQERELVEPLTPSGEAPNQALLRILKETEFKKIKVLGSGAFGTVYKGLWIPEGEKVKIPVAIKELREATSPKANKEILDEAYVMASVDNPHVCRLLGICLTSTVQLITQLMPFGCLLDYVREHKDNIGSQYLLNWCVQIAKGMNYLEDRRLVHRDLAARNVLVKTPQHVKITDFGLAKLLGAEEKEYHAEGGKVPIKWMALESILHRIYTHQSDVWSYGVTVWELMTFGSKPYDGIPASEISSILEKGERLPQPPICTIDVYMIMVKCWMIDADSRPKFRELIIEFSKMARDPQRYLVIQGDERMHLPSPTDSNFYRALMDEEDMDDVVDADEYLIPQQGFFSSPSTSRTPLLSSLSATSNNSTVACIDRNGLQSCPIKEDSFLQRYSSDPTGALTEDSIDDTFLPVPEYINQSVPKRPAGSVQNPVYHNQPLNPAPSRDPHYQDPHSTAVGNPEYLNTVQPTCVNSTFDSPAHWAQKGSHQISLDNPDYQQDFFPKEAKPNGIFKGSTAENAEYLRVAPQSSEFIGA

[26] = Antiproliferative activity against human HCC827 cells at 10 uM after 72 hrs by MTS assay; format: functional
U-251 = assay: Antiproliferative activity against human U251 cells at 10 uM after 72 hrs by MTS assay; format: functional
Method in brief: (§4)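 Single-concentration screen. Cells at 4 × 10^4 cells/ml, seeded and incubated overnight, then given 10 µM compound in DMSO for 72 h (37 °C, 5% CO2), with DMSO-only controls. MTS added for 4 h and A490 read. Percent inhibition = (1 − OD490 treated/OD490 control) × 100, from triplicate experiments.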

Aurora kinase B [27] = molecular target: T2, Aurora kinase B; assay: Inhibition of recombinant Aur B (unknown origin) at 10 uM after 1 hr by microfluidic assay; method in brief: as §1
[28] = Antiproliferative activity against human HCC827 cells after 72 hrs by MTS assay; format: functional, cell-based; settings: HCC827, 72 h; method in brief: as §2
[29] = molecular target: Vascular endothelial growth factor receptor 2 (Homo sapiens) (UniProt P35968); assay: Inhibition of recombinant KDR (unknown origin) at 10 uM after 1 hr by microfluidic assay; method in brief: as §1
[30] = Antiproliferative activity against human SGC7901 cells at 10 uM after 72 hrs by MTS assay; format: functional, SGC-7901
[31] = Antiproliferative activity against human SKBR3 cells at 10 uM after 72 hrs by MTS assay; format: functional, SK-BR-3; method in brief: as §4
[32] = molecular target: Epidermal growth factor receptor (Homo sapiens) (UniProt P00533); assay: Inhibition of recombinant EGFR (unknown origin) at 0.1 uM after 1 hr by microfluidic assay; method in brief: as §1
[33] = molecular target: Platelet-derived growth factor receptor beta (Homo sapiens) (UniProt P09619); assay: Inhibition of recombinant PDGFRb (unknown origin) at 1 uM after 1 hr by microfluidic assay; method in brief: as §1
A549 [34] = assay: Antiproliferative activity against human A549 cells after 72 hrs by MTS assay; format: functional, cell-based; settings: A549, 72 h; method in brief: as §2
[35] = molecular target: T3, Mast/stem cell growth factor receptor Kit; assay: Inhibition of recombinant c-Kit (unknown origin) at 10 uM after 1 hr by microfluidic assay; method in brief: as §1
[36] = molecular target: Platelet-derived growth factor receptor beta (Homo sapiens) (UniProt P09619); assay: Inhibition of recombinant PDGFRb (unknown origin) at 0.1 uM after 1 hr by microfluidic assay; method in brief: as §1
[37] = Antiproliferative activity against human Bel7402 cells after 72 hrs by MTS assay; format: functional, cell-based; settings: Bel-7402, 72 h; method in brief: as §2
NCI-H1975 = assay: Antiproliferative activity against human NCI-H1975 cells at 10 uM after 72 hrs by MTS assay; format: functional; method in brief: as §4
[38] = molecular target: Epidermal growth factor receptor (Homo sapiens) (UniProt P00533); assay: Inhibition of recombinant EGFR (unknown origin) at 10 uM after 1 hr by microfluidic assay; method in brief: as §1
[39] = Cell cycle arrest in human PM8910 cells assessed as reduction of cells in S phase at 5 to 10 uM after 24 hrs by flow cytometry; format: functional, cell-based; method in brief: as §3
A549 [40] = assay: Cell cycle arrest in human A549 cells assessed as reduction of cells in S phase at 5 to 10 uM after 24 hrs by flow cytometry; format: functional, cell-based; method in brief: as §3

C=CC(=O)N1CCN(c2ccc(/C=C3\C(=O)Nc4ccccc43)cc2)CC1
Activity [1]: 55.06%
inhibition [2]: 38.3%
inhibition [3]: 7.2%
IC50 (Aurora kinase B [4]): 2.21 µM
inhibition [5]: 2.2%
IC50 [6]: 6.74 µM
IC50 [7]: 11.5 µM
IC50 [8]: 9.75 µM
Activity (A549 [9]): 50.28%
Activity [10]: 71.31%
IC50 [11]: 28.8 µM
Activity [12]: Active
inhibition (Aurora kinase B [13]): 4.5%
IC50 [14]: 0.128 µM
Activity [15]: Active
inhibition [16]: 13.4%
inhibition [17]: 55.3%
inhibition [18]: 19.1%
Activity [19]: Active
Activity (A549 [20]): Active
inhibition [21]: 90.7%
Activity [22]: 59.52%
inhibition [23]: 61.8%
inhibition (Aurora kinase B [24]): 41.6%
inhibition [25]: 30.1%
Activity [26]: 57.19%
Activity (U-251): 31.7%
inhibition (Aurora kinase B [27]): 93.5%
IC50 [28]: 7 µM
inhibition [29]: 30.6%
Activity [30]: 55.46%
Activity [31]: 27.99%
inhibition [32]: 14.9%
inhibition [33]: 26.2%
IC50 (A549 [34]): 10.1 µM
inhibition [35]: 88.2%
inhibition [36]: 0.4%
IC50 [37]: 7.68 µM
Activity (NCI-H1975): 60.01%
inhibition [38]: 75.4%
Activity [39]: Active
Activity (A549 [40]): Active
